The MIC is the lowest concentration found to suppress growth.

Assay [1] deals with Plasmodium falciparum. As to the kind of experiment: Antimalarial activity against Plasmodium falciparum NF 54 assessed as inhibition of maturation into schizont stage after 36 to 40 hrs. It is filed as functional. The gist of the method: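 Synchronous ring-stage NF-54 parasites (5% D-sorbitol synchronization) in RPMI-1640 with 25 mM HEPES, 1% D-glucose, 0.23% sodium bicarbonate and 10% heat-inactivated human serum. Start at 1% parasitemia, 3% hematocrit. Compounds tested in duplicate wells, 37 °C, candle jar, 36–40 h. Giemsa-stained smears read by microscopy. MIC is the lowest tested concentration blocking full maturation to schizonts. Chloroquine reference.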

The test system of assay [2] is Plasmodium yoelii. The assay is described as follows: Antimalarial activity against chloroquine-resistant Plasmodium yoelii infected in Swiss mice (Mus musculus) assessed as suppression of parasitaemia at 50 mg/kg, intraperitoneal for 4 days relative to control. It is filed as functional. The gist of the method: (§1)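 Swiss mice were infected on day 0 with 1 × 10^6 RBC parasitized by P. yoelii N-67. Five mice per group were dosed once daily on days 0–3 with a Tween 80 aqueous suspension, given ip in 0.2 mL or orally in 0.1 mL. Parasitemia was read from thin Giemsa smears on day 4. Suppression was calculated from group means as [(C − T)/C] × 100 against untreated controls.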

For assay [3], the system named is Plasmodium yoelii. As to the kind of experiment: Antimalarial activity against chloroquine-resistant Plasmodium yoelii infected in Swiss mice (Mus musculus) assessed as suppression of parasitaemia at 25 mg/kg, intraperitoneal for 4 days relative to control. In kind it is functional. An outline of the steps:
as §1

Assay [4] concerns Plasmodium yoelii. As to the kind of experiment: Antimalarial activity against chloroquine-resistant Plasmodium yoelii infected in Swiss mice (Mus musculus) assessed as suppression of parasitaemia at 100 mg/kg, peroral for 4 days relative to control. It is filed as functional. The settings on record: route oral. The gist of the method:
as §1

For assay [5], the system named is Plasmodium yoelii. The assay is described as follows: Antimalarial activity against chloroquine-resistant Plasmodium yoelii infected in Swiss mice (Mus musculus) assessed as mice (Mus musculus) survival at 50 mg/kg, intraperitoneal for 4 days relative to control. More on the design: dose 50 mg/kg. It is filed as functional, organism-based. An outline of the steps:
(§2)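 Swiss mice were inoculated with 1 × 10^6 P. yoelii N-67 parasitized RBC on day 0. Groups of five were dosed once daily on days 0–3 with compound as an aqueous suspension with a few drops of Tween 80. Intraperitoneal doses were given in 0.2 mL and oral doses in 0.1 mL. The read-out was the number of mice alive on day 28.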

For assay [6], the system named is Plasmodium yoelii. The assay is described as follows: Antimalarial activity against chloroquine-resistant Plasmodium yoelii infected in Swiss mice (Mus musculus) assessed as mice (Mus musculus) survival at 25 mg/kg, intraperitoneal for 4 days relative to control. In kind it is functional, organism-based. More on the design: dose 25 mg/kg. An outline of the steps:
as §2

The test system of assay [7] is Plasmodium yoelii. As to the kind of experiment: Antimalarial activity against chloroquine-resistant Plasmodium yoelii infected in Swiss mice (Mus musculus) assessed as mice (Mus musculus) survival at 100 mg/kg, peroral for 4 days relative to control. On the set-up: dose 100 mg/kg. In kind it is functional, organism-based. The gist of the method: as §2

≈ marks a conversion by molar mass, not a printed value. Calls of active or inactive are those of the source. The calls are words filed in the database; no cut-off is given here.

For the compound `N#CC1(c2ccccc2)CCN(CCNc2ccnc3cc(Cl)ccc23)CC1`, the MIC in assay [1] came out at 10 µg/mL (≈ 25.6 µM). The same measure, in the same setting: next, `COc1ccc2nc3cc(Cl)ccc3c(Nc3ccc(Nc4ccnc5cc(Cl)ccc45)cc3)c2c1`: 0.5 µg/mL (≈ 0.978 µM). For the compound `Clc1ccc2c(NCCCN3CCN(c4ccccn4)CC3)ccnc2c1`, the MIC in assay [1] was 0.125 µg/mL (≈ 0.327 µM). In addition, the Activity in assay [2], in assay [3] and in assay [4] was 100% in each case. Moreover, the outcome in assay [5], in assay [6] and in assay [7] was Active. On to `N#CC1(c2ccccc2)CCN(CCCNc2ccnc3cc(Cl)ccc23)CC1`, for which the MIC in assay [1] was determined as 2 µg/mL (≈ 4.94 µM). `O=[N+]([O-])c1cccnc1N1CCN(CCCNc2ccnc3cc(Cl)ccc23)CC1`: the MIC in assay [1] was 10 µg/mL (≈ 23.4 µM). Same read-out and setting: under `COc1ccc2nc3cc(Cl)ccc3c(NCCN3CCN(c4ccnc5cc(Cl)ccc45)CC3)c2c1` stands 1 µg/mL (≈ 1.88 µM); under `O=[N+]([O-])c1ccccc1N1CCN(CCCNc2ccnc3cc(Cl)ccc23)CC1`, 10 µg/mL (≈ 23.5 µM).

For `Clc1ccc2c(NCCN3CCN(c4ccccn4)CC3)ccnc2c1`, the MIC in assay [1] was determined as 10 µg/mL (≈ 27.2 µM). As to `COc1ccc2nc3cc(Cl)ccc3c(Nc3cccc(Nc4ccnc5cc(Cl)ccc45)c3)c2c1`, the MIC in assay [1] was 0.25 µg/mL (≈ 0.489 µM). The Activity in assay [2] worked out at 100%. Also, in assay [5], the outcome was inactive. Consider `COc1ccc2nc3cc(Cl)ccc3c(NCCCN3CCN(c4ccnc5cc(Cl)ccc45)CC3)c2c1`, for which the MIC in assay [1] amounted to 1 µg/mL (≈ 1.83 µM). In the case of `O=[N+]([O-])c1ccccc1N1CCN(CCNc2ccnc3cc(Cl)ccc23)CC1`, the MIC in assay [1] stood at 10 µg/mL (≈ 24.3 µM). For `Cc1ccc([N+](=O)[O-])c(N2CCN(CCNc3ccnc4cc(Cl)ccc34)CC2)c1`, the MIC in assay [1] came out at 10 µg/mL (≈ 23.5 µM). On the same count and under the same terms, next, `CCN(CC)CCCC(C)Nc1ccnc2cc(Cl)ccc12` (configuration not stated) [CHLOROQUINE]: 0.125 µg/mL (≈ 0.391 µM). As to `Clc1ccc2c(NCCCN3CCc4ccccc4C3)ccnc2c1`, in assay [1], the MIC came out at 0.031 µg/mL (≈ 0.0881 µM). Further, in assay [2], the Activity turned out to be 100%. The result in assay [5] was inactive. Consider `Cc1ccc([N+](=O)[O-])c(N2CCN(CCCNc3ccnc4cc(Cl)ccc34)CC2)c1`, for which the MIC in assay [1] worked out at 10 µg/mL (≈ 22.7 µM). On the same count and under the same terms, next, `Clc1ccc2c(NCCN3CCc4ccccc4C3)ccnc2c1`: 2 µg/mL (≈ 5.92 µM). Same read-out and setting: under `O=[N+]([O-])c1cccnc1N1CCN(CCNc2ccnc3cc(Cl)ccc23)CC1` stands 10 µg/mL (≈ 24.2 µM).

The record behind these values is ChEMBL document CHEMBL1287672, “Synthesis of new 4-aminoquinolines and quinoline-acridine hybrids as antimalarial agents” (2010).
